# Legend:
# Type in all cases: cell-based, human
# [1] = test system: TPA-induced EBV-EA expression in Raji cells; assay: EBV-EA activation assay; settings: for LogCurvP: log10 transformed response fingerprint (CurveP) of the four-dose EBV-EA data; for Exp. Act.: class from experimental LogCurvP, threshold 1.25
# [2] = Raji cell viability by Trypan Blue staining; settings: human, Raji cells
# Method in brief: (§1)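 Raji cells incubated 48 h at 37 °C in RPMI-1640 with 10 % FCS, n-butyric acid (4 mmol), TPA (32 pmol), and test compound at 0.32, 3.2, 16 or 32 nmol (10- to 1,000-fold of TPA). Viability was scored by Trypan Blue staining, and viability above 60 % was required to count as non-cytotoxic. Each concentration was run three times and averaged.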
# [3] = test system: Raji cells; assay: Raji cell viability by Trypan Blue staining; settings: value in parentheses at 32 (1,000-fold of TPA); Trypan Blue staining
# Method in brief: as §1
Structure (SMILES),LogCurvP [1],"viability at 48 h, 32 nmol [2] [%]",Exp. Act. [1],"EBV-EA inhibition potency, comparison in words [1]",viability percentages of Raji cells [3] [%]
"COc1cccc(CN(C)C(=O)/C=C/c2cccc(O)c2)c1 [Compound 1, (E)-3-(3-hydroxyphenyl)-N-(3-methoxybenzyl)-N-methylacrylamide]",1.04,> 60,–,–,–
"CN(Cc1cccc(O)c1)C(=O)/C=C/c1cccc(O)c1 [Compound 2, (E)-N-(3-hydroxybenzyl)-3-(3-hydroxyphenyl)-N-methylacrylamide]",1.04,> 60,Marginal active (active/marginally active threshold at LogCurvP = 1.25),–,–
"COc1cccc(/C=C/C(=O)NCc2cccc(OC)c2)c1 [Compound 3, (E)-N-(3-methoxybenzyl)-3-(3-methoxyphenyl)acrylamide]",1.04,> 60,Marginal active (active/marginally active threshold at LogCurvP = 1.25),–,–
"O=C(/C=C/c1cccc(O)c1)NCc1cccc(O)c1 [Compound 4, (E)-N-(3-hydroxybenzyl)-3-(3-hydroxyphenyl)acrylamide]",1.04,> 60,Marginal active (active/marginally active threshold at LogCurvP = 1.25),–,–
"COc1ccc(O)c(C(=O)/C=C/c2cccc(OC)c2OC)c1 [Compound 5, (E)-3-(2,3-dimethoxyphenyl)-1-(2-hydroxy-5-methoxyphenyl)prop-2-en-1-one]",1.43,> 60,Active,–,–
"COc1ccc2c(c1)C(=O)CC(c1cccc(O)c1O)O2 (stereo not shown) [Compound 6, 2-(2,3-dihydroxyphenyl)-6-methoxychroman-4-one]",1.43,> 60,Active,–,–
"O=C(/C=C/c1cccc(O)c1O)c1cc(O)ccc1O [Compound 7, (E)-3-(2,3-dihydroxyphenyl)-1-(2,5-dihydroxyphenyl)prop-2-en-1-one]",1.43,> 60,Active,less potent than its ring-closed analog 9,–
"COc1ccc2oc(-c3ccc(OC)c(OC)c3)cc(=O)c2c1 [Compound 8, 2-(3,4-dimethoxyphenyl)-6-methoxy-4H-chromen-4-one]",1.43,> 60,Active,–,–
"O=c1cc(-c2ccc(O)c(O)c2)oc2ccc(O)cc12 [Compound 9, 2-(3,4-dihydroxyphenyl)-6-hydroxy-4H-chromen-4-one]",1.43,> 60,Active,most potent analog among the tested compounds,–
"COc1ccc2oc(-c3ccc(O)c(OC)c3)cc(=O)c2c1 [Compound 10, 2-(4-hydroxy-3-methoxyphenyl)-6-methoxy-4H-chromen-4-one]",1.43,> 60,Active,–,–
"COc1ccc2oc(-c3ccc(O)c(O)c3)cc(=O)c2c1 [Compound 11, 2-(3,4-dihydroxyphenyl)-6-methoxy-4H-chromen-4-one]",1.43,> 60,Active,–,–
"COc1ccc(CCNC(=O)/C=C/c2ccc3c(c2)OCO3)cc1OC [Compound 13, (E)-3-(benzo[d] [1, 3]dioxol-5-yl)-N-(3,4-dimethoxyphenethyl)acrylamide]",1.04,–,Marginal active (active/marginally active threshold at LogCurvP = 1.25),–,> 60
"O=C(/C=C/c1ccc2c(c1)OCO2)NCCc1ccc(Cl)cc1 [Compound 14, (E)-3-(benzo[d] [1, 3]dioxol-5-yl)-N-(4-chlorophenethyl)acrylamide]",0.85,–,Marginal active (active/marginally active threshold at LogCurvP = 1.25),–,> 60
"O=C(/C=C/c1ccc2c(c1)OCO2)NCCCc1ccccc1 [Compound 15, (E)-3-(benzo[d] [1, 3]dioxol-5-yl)-N-(3-phenylpropyl)acrylamide]",1.04,–,Marginal active (active/marginally active threshold at LogCurvP = 1.25),–,> 60
"CN(C)CCCNC(=O)/C=C/c1ccc2c(c1)OCO2 [Compound 16, (E)-3-(benzo[d] [1, 3]dioxol-5-yl)-N-(3-(dimethylamino)propyl)acrylamide]",0.85,–,Marginal active (active/marginally active threshold at LogCurvP = 1.25),–,> 60
"COC(=O)COc1cccc2ccccc12 [Compound 17, Methyl 2-(naphthalen-1-yloxy)acetate]",1.04,> 60,Marginal active (active/marginally active threshold at LogCurvP = 1.25),–,–
"O=C(O)COc1cccc2ccccc12 [Compound 18, 2-(naphthalen-1-yloxy)acetic acid]",1.04,> 60,Marginal active (active/marginally active threshold at LogCurvP = 1.25),–,–
"COc1cc(/C=C/C(=O)CC(=O)/C=C/c2ccc(O)c(OC)c2)ccc1O [Curcumin, reference compound]",1.43,> 60,Active,–,–

# Source: publication PMC5600879 (Journal of computer-aided molecular design, 2014)
